Measurements from the array DNA melting data of Ke et al. (doi:10.1101/2024.01.08.574731).

Legend:
[1] = folding enthalpy; higher = less favourable; fluorescence melt of hairpins on a sequencing array, two-state fit; settings: sodium 0.088 M
Outline: (§1)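 To match UV melts, fitted temperatures were raised by 9.35 °C. These fits were bootstrapped two-state models that gave melting temperature and folding enthalpy, combined by inverse variance over four replicates. The input was normalised Cy3 fluorescence of library hairpins with annealed Cy3 and quencher oligos on a sequenced MiSeq flow cell, imaged in 50 mM Na-HEPES pH 8.0, 25 mM NaCl in 2.5 °C steps up to 60 °C.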

[2] = melting temperature; fluorescence melt of hairpins on a sequencing array, two-state fit, raised by 9.35 °C to match UV melts; settings: sodium 0.088 M
Outline: as §1

Sequence | folding enthalpy [1] | Tm [2]
GTCATCGGAAACGATAAC ((.((((....)))).)) | -82.6 kJ/mol | 32.2 °C
GCAGGAGGAAACTCCCAC (..((((....))))..) | -70.3 kJ/mol | 25.8 °C
GGACTCGGAAACGAATCC (((.(((....))).))) | -112 kJ/mol | 40.9 °C
GACTAAGGAAACTTGGTC (((.(((....))).))) | -126 kJ/mol | 39.3 °C
GGCTCCGGAAACGGAGTC (.(((((....))))).) | -126 kJ/mol | 60.8 °C
GAGACACGAAAGTGACTC (((.(((....))).))) | -151 kJ/mol | 55.6 °C
GTATTCCGAAAGGAGTAC (((.(((....))).))) | -153 kJ/mol | 47.5 °C
GAGTGCGGAAACGCGCTC (((.(((....))).))) | -133 kJ/mol | 66.1 °C
GCACCACGAAAGTGTGC (((.(((....)))))) | -145 kJ/mol | 58.6 °C
GCGAGTAGTCGC ((((....)))) | -83.1 kJ/mol | 54.3 °C
GCATGCGAAAGCATTGC ((((((....))).))) | -89.2 kJ/mol | 57.9 °C
GCCAGAGGAAACTCCGGC (((.(((....))).))) | -102 kJ/mol | 45.6 °C
GTTCGAGGAAACTTGGAC ((.(.((....)).).)) | -66.9 kJ/mol | 31.2 °C
GTGGTAGGAAACTATCGC (.(.(((....))).).) | -75.6 kJ/mol | 31.1 °C
GGCGCTGGAAACGGCGTC (.(((.(....).))).) | -117 kJ/mol | 54.3 °C
GATCCAAAGGTGGATC ((((((....)))))) | -109 kJ/mol | 47 °C
AACATGAAAATGTT (((((....))))) | -61.3 kJ/mol | 33.6 °C
GCGATACGAAAGTACGC (((.(((....)))))) | -124 kJ/mol | 55.4 °C
GCGATTTTTCGC ((((....)))) | -114 kJ/mol | 53.1 °C
GATCATCCAATGATC ((((((...)))))) | -131 kJ/mol | 46.9 °C
GCGTTCCGAAAGGACCGC (((.(((....))).))) | -194 kJ/mol | 58.4 °C
GCAGGCCCGAAAGGGTGC (((..(((....)))))) | -54.8 kJ/mol | 41.9 °C
GTCGGTCCGAAAGGAGAC (((..(((....)))))) | -62.8 kJ/mol | 36 °C

Sequence | folding enthalpy [1] | Tm [2]
GTTGGACGAAAGTCTAAC (((.(((....))).))) | -110 kJ/mol | 51.4 °C
GTATACACGAAAGTGTAC (((..(((....)))))) | -40.9 kJ/mol | 31.1 °C
GCAGACGAAAGTCACTGC ((((((....)))..))) | -78 kJ/mol | 39.5 °C
GCACAGGGAAACCTGCAC (..((((....))))..) | -43.3 kJ/mol | 28.4 °C
GCGTTCGAAAGAAGTCGC ((((((....)))..))) | -110 kJ/mol | 37.7 °C
GCAATGCGAAAGCACCGC ((..(((....)))..)) | -41.3 kJ/mol | 33 °C
GCAGTCGGAAACGACTAC (.(((((....))))).) | -55.9 kJ/mol | 41.7 °C
GACACGCGAAAGCGCGTC (((.(((....))).))) | -105 kJ/mol | 63.9 °C
GGTCCCGAAAGGGTAACC ((((((....)))..))) | -75.3 kJ/mol | 42.2 °C
GTTGATGGAAACATTAAC (((.(((....))).))) | -143 kJ/mol | 37.5 °C
GGAACAGGAAACTGTTCC (((((((....))))))) | -150 kJ/mol | 60.6 °C
GACGGGGGAAACTCCGTC (((((.(....).))))) | -159 kJ/mol | 58.1 °C
GATCTTAGCTAAGATC ((((((....)))))) | -184 kJ/mol | 48.5 °C
GATCTAGGCTAGATC ((((((...)))))) | -231 kJ/mol | 45.5 °C
GTTTGACGAAAGTCTAAC (((.(((....))).))) | -105 kJ/mol | 47.7 °C
GATCAGAGCGCTGATC ((((((....)))))) | -115 kJ/mol | 49.1 °C
GGACCCGAAAGGGATCC ((((((....))).))) | -87.2 kJ/mol | 54.2 °C
GCGGTCAGCCGC ((((....)))) | -116 kJ/mol | 57.4 °C
GAGGTAGGAAACTACCCC (.(((((....))))).) | -50.6 kJ/mol | 39.1 °C
ATAGCGAAAGCTAT (((((....))))) | -66.7 kJ/mol | 54 °C
GCATTCTCGAAAGAGTGC (((..(((....)))))) | -102 kJ/mol | 40.9 °C
GATGCGCGAAAGCGAATC (((.(((....))).))) | -93.4 kJ/mol | 57.2 °C
GGTCTCGCGAAAGCGACC (((..(((....)))))) | -40.7 kJ/mol | 33.2 °C

Sequence | folding enthalpy [1] | Tm [2]
GTCGGCGAAAGCCACGAC ((((((....)))..))) | -60.3 kJ/mol | 56 °C
GTGCTACGAAAGTACAC (((.(((....)))))) | -107 kJ/mol | 45.3 °C
GAACATGGAAACACGTTC ((((.((....)).)))) | -115 kJ/mol | 33 °C
GGCCACCGAAAGGTCGCC (((.(((....))).))) | -206 kJ/mol | 53.3 °C
GCATGGAAACATGC (((((....))))) | -129 kJ/mol | 57.4 °C
TAGCTGAAAAGCTA (((((....))))) | -61.2 kJ/mol | 46.9 °C
GATCCATACTGGATC ((((((...)))))) | -157 kJ/mol | 51.4 °C
GATCACGCTGGTGATC ((((((....)))))) | -178 kJ/mol | 58.2 °C
GATCTCTTCCGAGATC ((((((....)))))) | -155 kJ/mol | 52.3 °C
GGATCAGCGAAAGCTTCC (((..(((....)))))) | -53.1 kJ/mol | 30.7 °C
GCGGTAGGAAACTATCGC (((.(((....))).))) | -159 kJ/mol | 53.7 °C
GTGGCGGGAAACCGCTAC ((.((((....)))).)) | -80.6 kJ/mol | 58.3 °C
GCCGCCGAAAGGCGAGGC ((((((....)))..))) | -60.4 kJ/mol | 60.6 °C
GCACGACGAAAGTCTTGC (((.(((....))).))) | -150 kJ/mol | 53.7 °C
GGTCGACGAAAGTCACC (((.(((....)))))) | -67.9 kJ/mol | 50.9 °C
GGCGTTGGAAACAACGTC (.(((((....))))).) | -106 kJ/mol | 57.8 °C
GATCCTAAAGAGGATC ((((((....)))))) | -131 kJ/mol | 46.1 °C
GGACCCGGAAACAGGTCC (((((.(....).))))) | -166 kJ/mol | 49.4 °C
GCCAAGCGAAAGCTCTGC ((..(((....)))..)) | -47.9 kJ/mol | 31.2 °C
GCATTCACGAAAGTGTGC (((..(((....)))))) | -76 kJ/mol | 37.6 °C
GCGCGCGGAAACGCGCAC (.(((((....))))).) | -31.2 kJ/mol | 65.3 °C
GCCTCGCGAAAGCGGTGC ((..(((....)))..)) | -58.9 kJ/mol | 43.7 °C
GAACTGGGAAACTGGTTC ((((..(....)..)))) | -108 kJ/mol | 33.3 °C
